Data on 20 compounds can be found in ChEMBL document CHEMBL4613213, “Anibamine and Its Analogues: Potent Antiplasmodial Agents from Aniba citrifolia” (J Nat Prod, 2020).

The structures appear in SMILES notation. Active and inactive are the calls of the source. No cut-off for these calls is given here. Bounds are passed on as bounds.

The test system of data set [1] is Plasmodium falciparum. Nature of the data set: Antiplasmodial activity against Plasmodium falciparum Dd2 assessed as reduction in parasite growth after 72 hrs by SYBR Green 1 staining based assay. The format is functional, organism-based. The essentials:
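Dd2 cultures started at ring stage, 1% hematocrit and 1% parasitemia. Grown 72 h at 37 °C in 5% CO2/5% O2/90% N2 across increasing drug concentrations. Viability read by SYBR Green I DNA quantitation in lysis buffer. IC50 from nonlinear regression; mean of three independent determinations, each in triplicate, ± SEM.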

A further data set has as its system A2780. Nature of the data set: Cytotoxicity against human A2780 cells assessed as reduction in cell viability after 2 days by AlamarBlue assay. The format is ADME, cell-based. The note with it: A2780, 48 h. On the technique in general: Alamar Blue is a resazurin reagent that responds to reducing activity.
Data set [2] has as its system Plasmodium falciparum. Description: Antiplasmodial activity against Plasmodium falciparum Dd2 schizonts form infected in erythrocytes assessed as reduction in parasite growth at 0.5 uM after 6 hrs by Giemsa staining based light microscopic method. The format is functional, organism-based. In outline:
(§1)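 Compound added at schizont stage (40–42 post-invasion). Morphology assessed on Giemsa-stained thin blood smears at 6, 24 and 48 h of treatment and compared with untreated controls. Two or more independent experiments.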

In data set [3] the test system is Plasmodium falciparum. Description: Antiplasmodial activity against Plasmodium falciparum Dd2 schizonts form infected in erythrocytes assessed as reduction in ring stage formation at 0.5 uM after 6 hrs by Giemsa staining based light microscopic method. The data set is classed as functional, organism-based. The essentials: as §1
In data set [4] the test system is Plasmodium falciparum. Nature of the data set: Antiplasmodial activity against Plasmodium falciparum Dd2 schizonts form infected in erythrocytes assessed as reduction in reinvasion at 0.5 uM after 6 hrs by Giemsa staining based light microscopic method. The data set is classed as functional, organism-based. The essentials: as §1
The test system of data set [5] is Plasmodium falciparum. Description: Antiplasmodial activity against Plasmodium falciparum Dd2 ring stage form infected in erythrocytes assessed as reduction in reinvasion at 0.5 uM after 48 to 72 hrs by Giemsa staining based light microscopic method. The data set is classed as functional, organism-based. In outline:
(§2)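 Compound added at ring stage (2–4 h post-invasion). Development followed on Giemsa-stained thin blood smears after 6, 24, 48 and 72 h of treatment and compared with untreated controls. Two or more independent experiments.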

Data set [6] has as its system Plasmodium falciparum. Description: Antiplasmodial activity against Plasmodium falciparum Dd2 ring stage form infected in erythrocytes assessed as reduction in parasite growth at 0.5 uM after 6 to 72 hrs by Giemsa staining based light microscopic method. The format is functional, organism-based. The essentials:
as §2

Data set [7] is described as follows: Hemolytic activity in human RBC. The data set is classed as cell-based, Erythrocyte. The note with it: human red blood cells (erythrocytes).
In data set [8] the test system is Plasmodium falciparum. Nature of the data set: Antiplasmodial activity against Plasmodium falciparum Dd2 schizonts form infected in erythrocytes assessed as reduction in ring stage formation at 1 uM after 6 hrs by Giemsa staining based light microscopic method. The data set is classed as functional, organism-based. The essentials:
as §1

The subject of data set [9] is Plasmodium falciparum. Description: Antiplasmodial activity against Plasmodium falciparum Dd2 schizonts form infected in erythrocytes assessed as morphological defects formation at 1 uM after 48 hrs by Giemsa staining based light microscopic method. The data set is classed as functional, organism-based. The essentials: as §1
In data set [10] the test system is Plasmodium falciparum. Description: Antiplasmodial activity against Plasmodium falciparum Dd2 schizonts form infected in erythrocytes assessed as reduction in parasite growth at 1 uM after 6 hrs by Giemsa staining based light microscopic method. The data set is classed as functional, organism-based. The essentials:
as §1

The test system of data set [11] is Plasmodium falciparum. Nature of the data set: Antiplasmodial activity against Plasmodium falciparum Dd2 schizonts form infected in erythrocytes assessed as reduction in trophozoites formation at 1 uM after 48 hrs by Giemsa staining based light microscopic method. The format is functional, organism-based. In outline: as §1
Data set [12] deals with Plasmodium falciparum. Description: Antiplasmodial activity against Plasmodium falciparum Dd2 schizonts form infected in erythrocytes assessed as reduction in reinvasion at 1 uM after 6 hrs by Giemsa staining based light microscopic method. The format is functional, organism-based. The essentials: as §1
The mark [13] stands for this setting: Plasmodium falciparum, Dd2, 72 h, read-out: IC50.

Broadly, the IC50 is the point on the concentration scale where inhibition reaches its midpoint. Take `CCCCCCCC/C=C\c1c(C)cc(C)nc1CCCOC`: in the data set with Plasmodium falciparum [1] (setting [13]), the 50% inhibitory concentration (IC50) turned out to be 8.8 µM.

On to `C=CC[C@@]1(OC)C=C2C(=CC1=O)O[C@H](c1ccc3c(c1)OCO3)[C@H]2C`, for which the IC50 result with Plasmodium falciparum [1] is “Not Active”; with A2780, 10 to 50 µM.

As for `CCCCCCCC/C=C/c1c(C)nc(CCCOC)c(/C=C/CCCCCCCC)c1C`, the concentration for half-maximal inhibition (IC50) in the data set on Plasmodium falciparum [1] (setting [13]) is > 20 µM.

Turning to `C=CCOc1cc2c(cc1OC)[C@H](C)[C@@H](c1ccc3c(c1)OCO3)O2`, the concentration for half-maximal inhibition (IC50) in the data set with Plasmodium falciparum [1] (setting [13]) was 30 µM; in the data set with A2780, 10 to 50 µM.

As to `C.C=CC[C@]1(C(=O)OC)CC(=O)C[C@H](c2ccc3c(c2)OCO3)[C@H]1C`, the IC50 was > 100 µM with Plasmodium falciparum [1] (setting [13]) and > 10 µM in the data set with A2780.

Regarding `C[C@@H]1CC[C@H]2[C@@H](C)C(=O)O[C@@H]3O[C@@]4(C)CC[C@@H]1[C@]32OO4` [ARTEMISININ], the IC50 in the data set with Plasmodium falciparum [1] (setting [13]) was determined as 0.0065 µM.

Turning to `CCCCCCCC/C=C\c1c(C)nc(CCCOC)c(/C=C/CCCCCCCC)c1C`, the IC50 with Plasmodium falciparum [1] (setting [13]) is > 20 µM.

As for `COc1cc(C/C=C(\C)CCC=C(C)C)c(O)c(-c2cc3cc(OC)cc(C/C=C(\C)CCC=C(C)C)c3oc2=O)c1`, the IC50 with Plasmodium falciparum [1] (setting [13]) was determined as 18.2 µM.

Regarding `CCCCCCCC/C=C/c1c(C)cc2[n+](c1C)CCC2`, in the data set on Plasmodium falciparum [1] (setting [13]), the IC50 amounted to 0.171 µM. Besides, the outcome with Plasmodium falciparum [2], in the data set on Plasmodium falciparum [3], with Plasmodium falciparum [4], in the data set with Plasmodium falciparum [5] and in the data set with Plasmodium falciparum [6] was inactive.

For the compound `CCCCCCCC/C=C/c1c(C)cc(C)[n+]2c1CCC2`, the IC50 with Plasmodium falciparum [1] (setting [13]) was 0.058 µM. Further, the result in the data set on Plasmodium falciparum [2], in the data set on Plasmodium falciparum [3], with Plasmodium falciparum [4], in the data set on Plasmodium falciparum [5] and in the data set on Plasmodium falciparum [6] was inactive.

Consider `CCCCCCCCCCc1c(C)nc(CCCOC)c(CCCCCCCCCC)c1C`, for which the IC50 in the data set on Plasmodium falciparum [1] (setting [13]) was > 20 µM.

As to `CCCCCCCC/C=C\c1c(C)nc(C)c(/C=C/CCCCCCCC)c1C`, the IC50 in the data set on Plasmodium falciparum [1] (setting [13]) came to 20 µM.

As for `CCCCCCCC/C=C\c1c(C)cc(C)nc1C`, in the data set with Plasmodium falciparum [1] (setting [13]), the IC50 is > 20 µM.

For `C=CC[C@@]12C=C(OC)C(=O)C=C1O[C@H](c1ccc3c(c1)OCO3)[C@H]2C`, the figures for the IC50 in the data set with Plasmodium falciparum [1] (setting [13]) and with A2780 were > 30 µM and 10 to 50 µM, respectively.

The HC50 is the concentration that lyses half of the red blood cells. Higher therefore signals less damage to red cells. For `CCCCCCCC/C=C\c1c(C)c(/C=C\CCCCCCCC)c2[n+](c1C)CCC2` [AANIBAMINE], the IC50 with Plasmodium falciparum [1] (read-out: IC50) came to 0.11 µM. Moreover, the HC50 in [7] is > 58 µM.

`CCCCCCCC/C=C/c1c(C)c(CCCCCCCCCC)c2[n+](c1C)CCC2`: the IC50 in the data set on Plasmodium falciparum [1] (setting [13]) amounted to 0.244 µM; in the data set with A2780, 0.241 µM.

As for `CCCCCCCCCCc1c(C)c(CCCCCCCCCC)c2[n+](c1C)CCCCC2`, the outcome with Plasmodium falciparum [8], with Plasmodium falciparum [10] and in the data set with Plasmodium falciparum [12] was inactive. Moreover, the half-inhibitory concentration (IC50) in the data set with Plasmodium falciparum [1] (setting [13]) is 0.077 µM. The outcome with Plasmodium falciparum [9] and in the data set on Plasmodium falciparum [11] was Active. The HC50 in data set [7] was > 58 µM.

Take `CCCCCCCC/C=C\c1c(C)cc(CCCOC)nc1C`: the concentration for half-maximal inhibition (IC50) in the data set on Plasmodium falciparum [1] (setting [13]) amounted to 6.3 µM.

As to `CCCCCCCC/C=C\c1c(CCCOC)nc(C)c(/C=C/CCCCCCCC)c1C`, in the data set with Plasmodium falciparum [1] (setting [13]), the IC50 is > 20 µM.

Take `CCCCCCCCCCc1c(C)nc(C)c(CCCCCCCCCC)c1C`: in the data set with Plasmodium falciparum [1] (setting [13]), the half-inhibitory concentration (IC50) is > 20 µM.
